Source: PMC6243397 (ACS Chemical Biology, 2018)
Like-named read-outs stand apart in the source and are kept apart here.

Assays:
[1] = Mouse liver microsome stability assay; type: in vitro ADME; conditions: percentage remaining relative to t0
[2] = Stability control without microsomes; type: physicochemical; conditions: microsomes replaced with PBS, percentage remaining relative to t0
[3] = Hydrolytic stability in PBS; type: physicochemical; conditions: pH 7.4, t1/2 in PBS, PBS pH 7.4, 37 °C
human GBM cell lines = assay: Panel of human GBM cell lines, viability; type: cell-based
U87 cells = assay: O6-methyldeoxyguanosine quantitation; type: cell-based, human; conditions: 100 or 1000 μM, 8 h
Method in brief: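 U87 cells were treated with 100 or 1000 μM test compound for 8 h. Genomic DNA was isolated, quantified and hydrolysed to deoxyribonucleosides. O6-methyldeoxyguanosine was quantitated by LC-MS/MS and expressed per 10 μg DNA.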

[4] = in vivo blood-brain barrier permeability; conditions: CD-1 IGS, mouse, brain and serum, iv, 25 mg/kg
[5] = cited from earlier work
[6] = Assessment of hematological toxicity; type: in vivo, mouse; conditions: single IV dose 125 mg/kg, 7 days post-treatment
Method in brief: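 Mice received a single IV dose of 125 mg/kg test compound. Whole blood was collected 7 days post-dose and a complete blood count run per mouse (total WBC, lymphocytes, neutrophils). Four mice per cohort; error is SEM. Groups were compared with control by two-tailed two-sample Student's t test assuming equal variance.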

In the case of `Cn1nnc2c(-c3ccccc3)ncn2c1=O` [Compound 23], the “stability (2 h, microsomes)” value [1] is reported as 44 ± 2% and the “stability (2 h, no microsomes)” value [2] is reported as 103 ± 5%.

For `Cn1nnc2c(Cl)ncn2c1=O` [Compound 19], the “stability (2 h, microsomes)” value [1] was 91 ± 3% and the “stability (2 h, no microsomes)” value [2] was 91 ± 1%.

Work on `Cc1ncn2c(=O)n(C)nnc12` [Compound 14] yielded a half-life [3] of 40 h.

For `CCCCN(CCCC)C(=O)c1ncn2c(=O)n(C)nnc12` [Compound 7], the “stability (2 h, microsomes)” value [1] was 1 ± 1% and the “stability (2 h, no microsomes)” value [2] was 98 ± 3%.

In the case of `CCN(CC)C(=O)c1ncn2c(=O)n(C)nnc12` [Compound 6], the “stability (2 h, microsomes)” value [1] is reported as 81 ± 1% and the “stability (2 h, no microsomes)” value [2] is reported as 95 ± 2%.

For `Cn1nnc2c(C(N)=O)ncn2c1=O` [TMZ, temozolomide], the “stability (2 h, microsomes)” value [1] was 87 ± 6%, the IC50 (human GBM cell lines; read-out: IC50 in cell lines with negligible MGMT expression) was at most 50 µM and the IC50 (human GBM cell lines; read-out: IC50 in cell lines with significant MGMT expression) was over 300 µM. The “concentration of O6-methylated deoxyguanosine” value (U87 cells) was “Dose dependent increases”, the “stability (2 h, no microsomes)” value [2] was 86 ± 4% and the Kp at 5 min [4] was 0.23 ± 0.03. The half-life in humans ([5]; humans) was about 2 h, the “half-life in vivo and in aqueous solutions in vitro” value ([5]; in vivo and in aqueous solutions in vitro) was about 2 h and the “myelosuppression / white blood cell count” value [6] was “white blood cell (WBC) depletion relative to control mice”.
